The text below walks through data of PubChem BioAssay.

The structures appear in SMILES notation. Unmarked numbers belong to inactive results. Results filed as inconclusive are left out. Calls of active or inactive are those of the source.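 How the source made its calls, unless noted: active means viability increase at or above a cutoff of the median across tested compounds plus 3 SD (cut at about 8.5% in these data, passing the limit was not always enough); inconclusive means some gains above the cutoff, reason not given; inactive means the rest.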

Assay [1] in a line: S. cerevisiae growth inhibition in permissive medium (OD615), pilot counter-assay for S. cerevisiae lifespan shortening project, permissive growth control (AID 705;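 active means growth inhibition above 25% in both replicates, a cutoff set 3 SD above the mean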). The following applies: OD615, 24 h, at 10 µM, hits give high values. The gist of the method:
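assay system = Saccharomyces cerevisiae strain carrying genetically modified DeaD replicative-lifespan system | technique = absorbance (optical density) at 615 nm | buffer or medium = permissive raffinose/galactose medium | timing = cells pre-grown 4 h, then 24 h compound exposure, 30 °C humidified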

Assay [2] in a line: S. cerevisiae growth inhibition in restrictive medium, OD615, pilot screen, restrictive growth control, yeast lifespan reduction project (AID 706;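 active means growth inhibition above a set limit, 3 SD over mean compound inhibition, in both replicates, cut at about 43% in these data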;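 further: modified DeaD lifespan yeast strain shifted to restrictive glucose medium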). The following applies: OD615, 48 h, at 10 µM, hits give high values. The gist of the method: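 System: modified S. cerevisiae. Buffer or medium: CSMM-D glucose medium. Incubation: 4 h pre-growth plus 48 h compound exposure, 30 °C. Detection: absorbance (optical density) measured at 615 nm.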

Assay [3] is described as follows: doxorubicin toxicity protection in MRP-1 cells – H69AR cells, CellTiter-Glo, duplicate, MRP-1 activator project, pilot screen (AID 807).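 Further: compound pretreatment 18-22 h then 72 h combined with doxorubicin; 0% = doxorubicin alone and 100% = vehicle without doxorubicin.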 The settings on record: H69AR viability with doxorubicin, CellTiter-Glo luminescence; at 10 µM; hits give high values.
The nature of assay [4]: viability of HCT116 without oncogenic beta-catenin – human colon tumor cells, pilot screen (AID 823;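 active means cell viability at or below a set limit in both duplicate runs, the limit being the all-compound median minus 4 SD, cut at about 23% in these data, passing the limit was not always enough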;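 further: 0% = wells killed by 20 µM Hyamine and 100% = untreated DMSO cell wells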). The following applies: HCT116 beta-catenin knockout viability, CellTiter-Glo, 60 h; at 10 µM; hits give low values.
Assay [5] is described as follows: viability of PTEN-null HCT116 cells – cell-based, HCT116 clonal line, CellTiter-Glo, pilot screen (AID 824;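 active means viability at or below 27.92% in each of two runs, the all-compound median minus 4 SD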;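 further: 0% = 20 µM Hyamine control and 100% = vehicle cell control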). The settings on record: HCT116 PTEN-deleted viability, 60 h, at 10 µM, hits give low values.
A short description of assay [6]: RAM pathway blockade in budding yeast – dse1pr::URA3 reporter, 5-FOA selection, pilot screen (AID 869;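 active means inhibition over a set limit, the all-compound mean plus 3 SD, in both replicate runs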;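 further: 0% = DMSO wells with no growth and 100% = 10 µM 1-NA-PP1 with full growth; RAM network block rescues cells from 5-FOA so hits raise OD615 growth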). The following applies: S. cerevisiae dse1pr::URA3 5-FOA growth, OD615, 2 d; at 10 µM; hits give high values; strain carries analog-sensitive mutant Cbk1 kinase.
Assay [7] is described as follows: RAM signaling pathway blockade in yeast – S. cerevisiae, Pdr1DBD-CYC8 efflux-inhibited sensitized strain, primary screen (AID 1298;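 active means RAM network inhibition above 8.4% in each of two replicates, 3 SD over the compound average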;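 further: 0% = DMSO untreated cells without growth and 100% = 10 µM 1-NA-PP1 full growth; higher means more yeast growth rescued from 5-FOA killing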). The settings on record: S. cerevisiae cbk1-as DSE1-URA3 strain, 5-FOA growth OD615, 2 d; at 50 µM; hits give high values.

Consider `O=C(c1ccc(-c2ccccc2)cc1)N1CCCC1`, for which the results for the growth inhibition in assay [1] and in assay [2] were 0.63% and -4.7%, respectively. Further, the viability increase in assay [3] is 0.06%. The viability is 94.9% in assay [4] and 98.8% in assay [5]. Besides, in assay [6], the inhibition is 0.02%. In addition, in assay [7], the RAM network inhibition is 10.3%.

As to `Cc1nc(SCC(=O)NCc2ccco2)c2oc3ccccc3c2n1`, the results for the growth inhibition in assay [1] and in assay [2] were -0.535% and 1.3%, respectively. Besides, the viability increase in assay [3] was -2.69%. Moreover, the viability is 95.2% in assay [4] and 94% in assay [5]. Besides, the inhibition in assay [6] was 0.86%. Also, the RAM network inhibition in assay [7] is 2.53%.

Turning to `CCCNC(=O)C1CC(=O)N(c2ccc(OCC(=O)Nc3cccc(C)c3C)cc2)C1` (stereo unspecified), the values for the growth inhibition in assay [1] and in assay [2] were -13.4% and -14.8%, respectively. Besides, the viability increase in assay [3] is -1.99%. Besides, the viability was 106% in assay [4] and 97.7% in assay [5]. Moreover, the inhibition in assay [6] was 2.35%. Further, in assay [7], the RAM network inhibition was 1.01%.

As for `O=C(O)C1C2C=CC(C2)C1C(=O)OCC1CCCO1` (stereo unspecified), the results for the growth inhibition in assay [1] and in assay [2] were -6.31% and 1.68%, respectively. Besides, in assay [3], the viability increase was -1.53%. The viability in assay [4] was 98.1%; in assay [5], 94.8%. Besides, the inhibition in assay [6] is 0.865%. Besides, in assay [7], the RAM network inhibition is 1.34%.

In the case of `CCC(C)Nc1ncnc2c1cnn2Cc1ccc(Cl)cc1` (stereo unspecified), the growth inhibition is -13.7% in assay [1] and -18.8% in assay [2]. Further, the viability increase in assay [3] was 6.18%. Also, the viability in assay [4] is 85.5%; in assay [5], 86.7%. Moreover, the inhibition in assay [6] is -0.295%. In assay [7], the RAM network inhibition is 2.14%.

Consider `COc1ccc2c(c1)c(CCN1C(=O)c3ccccc3C1=O)cn2C(=O)c1ccco1`, for which the growth inhibition was -5.41% in assay [1] and 0.45% in assay [2]. In addition, the viability increase in assay [3] is -4.3%. The results for the viability in assay [4] and in assay [5] were 85.7% and 85.9%, respectively. Moreover, in assay [6], the inhibition was 2.02%. The RAM network inhibition in assay [7] is 4.8%.

For `O=C(Cn1c(=O)oc2cc(S(=O)(=O)N3CCc4ccccc43)ccc21)N1CCCCC1`, the growth inhibition is -2.98% in assay [1] and -7.46% in assay [2]. In assay [3], the viability increase is -2.88%. In addition, the viability in assay [4] was 98.1%; in assay [5], 80.5%. In addition, in assay [6], the inhibition is -0.125%. The RAM network inhibition in assay [7] was 2.79%.

As to `Cc1cc(C)nc(N(C#N)Cc2ccccc2Cl)n1`, the values for the growth inhibition in assay [1] and in assay [2] were -8.69% and 4.5%, respectively. Also, in assay [3], the viability increase was -3.71%. In addition, the viability in assay [4] was 99.7%; in assay [5], 95.5%. In addition, the inhibition in assay [6] is 1.48%. For the same compound, in assay [7], the RAM network inhibition was -0.21%.

Regarding `O=C(Nc1nnc(-c2cccs2)o1)c1cccc(C(F)(F)F)c1`, the growth inhibition in assay [1] is -14.9%; in assay [2], 7.83%. Besides, the viability increase in assay [3] is -0.12%. Besides, the viability in assay [4] was 15.5% (active); in assay [5] it was 19.5% (active). In assay [6], the inhibition is 1.56%. Besides, in assay [7], the RAM network inhibition was 3.02%.

Regarding `O=C(Cc1ccccc1)Nc1c(C(=O)N2CCOCC2)cnn1-c1ccccc1`, the growth inhibition in assay [1] was 6.39%; in assay [2] it was -23.4%. Also, the viability increase in assay [3] is -1.59%. Also, the viability is 93.5% in assay [4] and 97% in assay [5]. Also, the inhibition in assay [6] is 1.21%. Moreover, the RAM network inhibition in assay [7] is 1.24%.

Consider `CCn1ncc(C2=NOC(C(=O)Nc3c(C)n(C)n(-c4ccccc4)c3=O)C2)c1C` (stereo unspecified), for which the growth inhibition is -7.05% in assay [1] and 5.18% in assay [2]. The viability increase in assay [3] was 0.26%. Moreover, the viability in assay [4] is 96.1%; in assay [5], 95.8%. In assay [6], the inhibition was 0.855%. For the same compound, in assay [7], the RAM network inhibition was 2.78%.

Turning to `O=C(NCc1ccc2c(c1)OCO2)c1ccc(NC(=O)C2CCCO2)cc1` (stereo unspecified), the growth inhibition was -11% in assay [1] and -20.2% in assay [2]. The viability increase in assay [3] was -2.17%. Further, the viability in assay [4] was 102%; in assay [5], 103%. Besides, the inhibition in assay [6] was 3.76%. In addition, the RAM network inhibition in assay [7] was 4.81%.

Turning to `O=C(CCN1C(=O)c2ccccc2C1=O)OCn1nnc2ccccc2c1=O`, the growth inhibition was -14.7% in assay [1] and -15.3% in assay [2]. Further, the viability increase in assay [3] was -0.15%. The viability in assay [4] is 107%; in assay [5], 100%. Besides, the inhibition in assay [6] was 4.12%. Further, the RAM network inhibition in assay [7] was 2.39%.

`Cc1cc2cc(CCNC(=O)CC(C)(C)C)c(=O)[nH]c2cc1C`: the values for the growth inhibition in assay [1] and in assay [2] were -11.3% and -21%, respectively. Also, the viability increase in assay [3] is -0.18%. Also, the viability in assay [4] is 101%; in assay [5], 98.7%. For the same compound, in assay [6], the inhibition was 2.57%. The RAM network inhibition in assay [7] is 5.74%.

On to `COC(=O)c1ccc(OC(=O)c2nn(C)cc2Cl)c(OC)c1`, for which the results for the growth inhibition in assay [1] and in assay [2] were -0.14% and 10.2%, respectively. The viability increase in assay [3] is -5.78%. Besides, the results for the viability in assay [4] and in assay [5] were 101% and 95.5%, respectively. In addition, the inhibition in assay [6] is -0.22%. Besides, the RAM network inhibition in assay [7] was -0.57%.

For `Cc1cc2nc(-c3cccc(NC(=O)c4ccc(Br)o4)c3C)oc2cc1C`, the growth inhibition is -0.715% in assay [1] and -9.59% in assay [2]. The viability increase in assay [3] was 3.53%. Further, the viability was 87% in assay [4] and 84.2% in assay [5]. Further, the inhibition in assay [6] was 2.33%. The RAM network inhibition in assay [7] is 2.65%.

Regarding `COc1ccccc1N1CCN(c2cc(C)nc3nc(C)nn23)CC1`, the results for the growth inhibition in assay [1] and in assay [2] were -9.41% and -13.6%, respectively. In addition, the viability increase in assay [3] is -4.75%. Further, the viability in assay [4] is 85.7%; in assay [5] it was 83.6%. Moreover, the inhibition in assay [6] is 2.03%. Also, the RAM network inhibition in assay [7] is -0.21%.

For the compound `O=C(O)Cc1ccc(NC(=O)C2CC=CCC2C(=O)O)cc1` (stereo unspecified), the growth inhibition in assay [1] is -7.36%; in assay [2] it was 1.55%. Further, the viability increase in assay [3] was 1.02%. Further, the figures for the viability in assay [4] and in assay [5] were 102% and 104%, respectively. The inhibition in assay [6] was 3.26%. Further, the RAM network inhibition in assay [7] was 8.93%.
